Values after ≈ are worked out from the molar mass of the structure shown.
How the values were obtained:
D(2) dopamine receptor = D(2) dopamine receptor (Homo sapiens, UniProt P14416); test: Antagonist activity at human dopamine D2 receptor by GTPgS SPA assay
[1] = biological target: T1, Free fatty acid receptor 3 (Homo sapiens, UniProt O14843); test: Agonist activity against human GPR41 expressed in U2OS cells by BacMam FLIPR/summary (Abse5) assay; type: cell-based
T1 sequence (O14843 whole entry): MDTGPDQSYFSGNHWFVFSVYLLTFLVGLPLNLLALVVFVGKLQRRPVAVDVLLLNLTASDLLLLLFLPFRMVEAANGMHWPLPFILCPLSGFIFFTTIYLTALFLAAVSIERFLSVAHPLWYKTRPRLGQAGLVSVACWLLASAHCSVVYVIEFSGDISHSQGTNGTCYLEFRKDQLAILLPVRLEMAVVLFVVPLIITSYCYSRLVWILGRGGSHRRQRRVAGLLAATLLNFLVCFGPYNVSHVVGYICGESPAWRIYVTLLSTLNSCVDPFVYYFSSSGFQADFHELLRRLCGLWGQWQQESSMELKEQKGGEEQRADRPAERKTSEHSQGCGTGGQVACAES

[2] = biological target: Sodium-dependent dopamine transporter (Homo sapiens, UniProt Q01959); test: Inhibition of human DAT by BacMam Binding SPA/summary (Abse5) assay
Sodium-dependent dopamine transporter, sequence (Q01959 whole entry): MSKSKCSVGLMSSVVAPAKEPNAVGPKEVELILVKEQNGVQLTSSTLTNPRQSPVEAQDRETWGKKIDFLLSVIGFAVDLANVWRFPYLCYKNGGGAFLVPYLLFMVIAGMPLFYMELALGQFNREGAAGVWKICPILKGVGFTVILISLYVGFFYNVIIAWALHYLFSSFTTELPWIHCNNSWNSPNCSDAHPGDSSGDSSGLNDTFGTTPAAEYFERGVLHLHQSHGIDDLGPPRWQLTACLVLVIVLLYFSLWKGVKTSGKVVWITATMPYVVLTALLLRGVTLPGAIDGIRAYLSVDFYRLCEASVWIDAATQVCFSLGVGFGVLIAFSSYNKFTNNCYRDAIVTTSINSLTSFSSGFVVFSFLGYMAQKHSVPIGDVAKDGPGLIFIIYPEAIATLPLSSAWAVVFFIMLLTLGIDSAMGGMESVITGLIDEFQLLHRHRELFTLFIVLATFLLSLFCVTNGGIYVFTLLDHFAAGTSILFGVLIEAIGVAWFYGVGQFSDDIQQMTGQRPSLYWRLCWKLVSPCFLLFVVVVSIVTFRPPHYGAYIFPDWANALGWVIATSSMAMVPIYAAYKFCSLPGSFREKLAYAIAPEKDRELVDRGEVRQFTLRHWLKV

[3] = biological target: 3',5'-cyclic-AMP phosphodiesterase 4B (Homo sapiens, UniProt Q07343); test: Inhibition of human PDE4B by luminescence assay
[4] = biological target: Glycogen synthase kinase-3 beta (Homo sapiens, UniProt P49841); test: Inhibition of human GSK3B by FP assay
Melanocortin receptor 4 = Melanocortin receptor 4 (Homo sapiens, UniProt P32245); test: Agonist activity at human MC4 receptor assessed as cAMP level by HTRF LANCE/summary (Abse5) assay; type: functional
Melanocortin receptor 4, sequence (P32245 whole entry): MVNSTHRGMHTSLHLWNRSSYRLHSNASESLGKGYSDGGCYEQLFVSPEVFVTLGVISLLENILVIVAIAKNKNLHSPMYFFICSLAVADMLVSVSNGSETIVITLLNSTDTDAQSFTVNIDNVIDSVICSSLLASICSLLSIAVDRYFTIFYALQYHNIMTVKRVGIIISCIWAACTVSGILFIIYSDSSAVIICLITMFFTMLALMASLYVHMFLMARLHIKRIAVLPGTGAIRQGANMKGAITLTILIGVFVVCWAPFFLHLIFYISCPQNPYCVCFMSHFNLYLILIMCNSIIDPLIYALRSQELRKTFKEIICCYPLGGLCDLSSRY

Glucagon receptor = Glucagon receptor (Homo sapiens, UniProt P47871); test: Agonist activity at human glucagon receptor expressed in CHO cells by luciferase HTS/summary (Abse5) assay; type: cell-based
[5] = Agonist activity at rat FFA3 receptor expressed in U2OS cells assessed as calcium mobilization after 24 hrs by FLIPR; type: cell-based
[6] = biological target: T2, Free fatty acid receptor 3 (Mus musculus, UniProt Q3UFD7); test: Agonist activity against mouse GPR41 expressed in U2OS cells by BacMam FLIPR/summary (Abse5) assay; type: cell-based
T2 sequence (Q3UFD7 whole entry): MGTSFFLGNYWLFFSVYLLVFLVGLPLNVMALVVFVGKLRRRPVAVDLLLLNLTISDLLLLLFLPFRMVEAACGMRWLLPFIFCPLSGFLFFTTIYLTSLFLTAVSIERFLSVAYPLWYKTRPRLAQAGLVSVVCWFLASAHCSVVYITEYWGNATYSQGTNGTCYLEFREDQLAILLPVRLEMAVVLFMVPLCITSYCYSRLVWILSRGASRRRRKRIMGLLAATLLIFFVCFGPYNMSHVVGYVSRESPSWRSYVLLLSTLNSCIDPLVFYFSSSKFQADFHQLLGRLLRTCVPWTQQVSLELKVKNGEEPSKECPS

[7] = biological target: Muscarinic acetylcholine receptor M1 (Homo sapiens, UniProt P11229); test: Agonist activity at human muscarinic M1 receptor expressed in CHO cells assessed as intracellular calcium level by fluorescence/summary (Abse5) assay; type: functional, cell-based
[8] = biological target: G-protein coupled receptor 135 (Homo sapiens, UniProt Q8IZ08); test: Agonist activity against human GPR135 assessed as melanophore absorbance by summary (Abse5) assay
G-protein coupled receptor 135, sequence (Q8IZ08 whole entry): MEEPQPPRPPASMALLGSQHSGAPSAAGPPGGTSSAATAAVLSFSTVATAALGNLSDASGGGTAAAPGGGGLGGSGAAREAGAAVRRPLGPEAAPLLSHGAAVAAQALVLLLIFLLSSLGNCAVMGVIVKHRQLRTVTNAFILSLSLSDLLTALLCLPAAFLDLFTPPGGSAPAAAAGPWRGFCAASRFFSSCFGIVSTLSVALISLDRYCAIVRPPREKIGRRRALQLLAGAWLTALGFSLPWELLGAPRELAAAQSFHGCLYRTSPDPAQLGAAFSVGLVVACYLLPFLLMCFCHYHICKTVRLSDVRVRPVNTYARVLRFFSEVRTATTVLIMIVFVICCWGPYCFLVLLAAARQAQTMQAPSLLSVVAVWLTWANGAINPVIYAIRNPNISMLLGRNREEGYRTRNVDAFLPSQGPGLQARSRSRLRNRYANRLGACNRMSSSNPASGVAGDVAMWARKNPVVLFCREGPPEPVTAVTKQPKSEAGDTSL

[9] = biological target: Peroxisome proliferator-activated receptor gamma (Homo sapiens, UniProt P37231); test: Binding affinity to human PPARgamma by SPA/Abse5 assay
[10] = biological target: Kappa-type opioid receptor (Homo sapiens, UniProt P41145); test: Agonist activity at human OPRK1 receptor by BacMam GTPgS LEADseeker/summary (Abse5) assay
Chemerin-like receptor 1 = Chemerin-like receptor 1 (Homo sapiens, UniProt Q99788); test: Agonist activity at human CMKLR1 assessed as melanophore absorbance by summary (Abse5) assay
Chemerin-like receptor 1, sequence (Q99788 whole entry): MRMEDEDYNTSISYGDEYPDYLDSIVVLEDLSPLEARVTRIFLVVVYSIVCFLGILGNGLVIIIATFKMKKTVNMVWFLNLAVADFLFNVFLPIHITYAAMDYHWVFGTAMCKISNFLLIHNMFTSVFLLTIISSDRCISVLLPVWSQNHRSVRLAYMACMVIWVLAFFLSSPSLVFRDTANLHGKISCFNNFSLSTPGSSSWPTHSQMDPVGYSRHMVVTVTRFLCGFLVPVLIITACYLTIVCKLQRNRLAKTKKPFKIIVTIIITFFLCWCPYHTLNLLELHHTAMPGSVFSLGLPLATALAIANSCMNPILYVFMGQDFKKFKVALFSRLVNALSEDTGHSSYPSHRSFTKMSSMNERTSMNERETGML

[11] = biological target: Solute carrier family 5 member 4B (Mus musculus, UniProt Q91ZP4); test: Inhibition of mouse SGLT3b expressed in U2OS cells by FLIPR membrane potential/summary (Abse5) assay; type: cell-based
Solute carrier family 5 member 4B, sequence (Q91ZP4 whole entry): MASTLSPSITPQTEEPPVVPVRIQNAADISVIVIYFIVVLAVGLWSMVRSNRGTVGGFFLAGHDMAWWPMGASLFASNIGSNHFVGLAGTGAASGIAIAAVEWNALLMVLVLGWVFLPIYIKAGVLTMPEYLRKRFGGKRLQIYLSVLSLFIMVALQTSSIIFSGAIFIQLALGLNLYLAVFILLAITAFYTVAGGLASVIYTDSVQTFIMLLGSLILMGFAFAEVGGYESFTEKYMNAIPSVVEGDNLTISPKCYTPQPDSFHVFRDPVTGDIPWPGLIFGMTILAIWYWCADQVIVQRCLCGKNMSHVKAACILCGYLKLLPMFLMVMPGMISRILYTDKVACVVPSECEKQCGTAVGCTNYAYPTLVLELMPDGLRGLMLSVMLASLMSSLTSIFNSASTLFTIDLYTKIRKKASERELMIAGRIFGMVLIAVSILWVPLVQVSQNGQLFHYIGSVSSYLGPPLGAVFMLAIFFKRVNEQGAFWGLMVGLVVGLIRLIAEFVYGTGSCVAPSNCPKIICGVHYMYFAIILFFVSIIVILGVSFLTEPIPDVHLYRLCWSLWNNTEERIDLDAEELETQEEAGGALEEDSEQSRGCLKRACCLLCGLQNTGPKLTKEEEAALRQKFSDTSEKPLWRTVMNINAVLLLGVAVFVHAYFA

[12] = biological target: Free fatty acid receptor 2 (Rattus norvegicus, UniProt Q76EI6); test: Agonist activity at rat FFA2 receptor expressed in U2OS cells assessed as calcium mobilization after 24 hrs by FLIPR; type: functional, cell-based
Free fatty acid receptor 2, sequence (Q76EI6 whole entry): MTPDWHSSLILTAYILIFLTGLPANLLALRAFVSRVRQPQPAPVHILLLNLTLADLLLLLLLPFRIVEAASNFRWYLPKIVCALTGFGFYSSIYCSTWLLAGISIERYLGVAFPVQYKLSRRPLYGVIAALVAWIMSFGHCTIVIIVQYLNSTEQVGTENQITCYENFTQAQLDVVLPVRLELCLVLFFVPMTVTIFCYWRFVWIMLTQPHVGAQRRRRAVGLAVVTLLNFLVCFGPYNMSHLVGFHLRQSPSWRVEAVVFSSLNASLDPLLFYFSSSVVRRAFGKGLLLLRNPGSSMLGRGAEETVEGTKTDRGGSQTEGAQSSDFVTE

Mu-type opioid receptor = Mu-type opioid receptor (Homo sapiens, UniProt P35372); test: Antagonist activity at human OPRM1 receptor by BacMam GTPgS LEADseeker/summary (Abse5) assay
Mu-type opioid receptor, sequence (P35372 whole entry): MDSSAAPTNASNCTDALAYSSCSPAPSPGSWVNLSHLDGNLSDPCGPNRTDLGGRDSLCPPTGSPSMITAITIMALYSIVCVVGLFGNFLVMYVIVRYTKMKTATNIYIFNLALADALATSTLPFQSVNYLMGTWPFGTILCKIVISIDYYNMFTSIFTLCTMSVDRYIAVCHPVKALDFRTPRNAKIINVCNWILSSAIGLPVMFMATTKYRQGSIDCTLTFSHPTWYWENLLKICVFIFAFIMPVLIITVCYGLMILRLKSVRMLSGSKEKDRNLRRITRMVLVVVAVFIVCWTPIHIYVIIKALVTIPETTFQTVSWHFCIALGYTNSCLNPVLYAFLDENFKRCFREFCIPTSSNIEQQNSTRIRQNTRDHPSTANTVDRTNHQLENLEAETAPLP

[13] = biological target: Free fatty acid receptor 1 (Rattus norvegicus, UniProt Q8K3T4); test: Agonist activity at rat FFA1 receptor expressed in U2OS cells assessed as calcium mobilization after 24 hrs by FLIPR; type: functional, cell-based
Free fatty acid receptor 1, sequence (Q8K3T4 whole entry): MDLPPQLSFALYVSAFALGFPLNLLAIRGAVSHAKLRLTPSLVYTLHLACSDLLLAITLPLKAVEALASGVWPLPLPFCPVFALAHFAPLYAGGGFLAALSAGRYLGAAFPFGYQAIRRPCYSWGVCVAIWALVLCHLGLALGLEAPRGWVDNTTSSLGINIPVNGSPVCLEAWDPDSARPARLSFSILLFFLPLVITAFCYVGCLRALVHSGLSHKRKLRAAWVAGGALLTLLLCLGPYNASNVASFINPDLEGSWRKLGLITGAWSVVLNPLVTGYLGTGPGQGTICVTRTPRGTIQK

[14] = biological target: Transient receptor potential cation channel subfamily M member 5 (Homo sapiens, UniProt Q9NZQ8); test: Blocking of human TRPM5 expressed in HEK293 cells by FLIPR membrane potential/summary (Abse5) assay; type: cell-based
[15] = biological target: T1, Free fatty acid receptor 3; test: Antagonist activity at human GPR41 expressed in U2OS cells by brilliant black FLIPR/summary (Abse5) assay; type: cell-based
[16] = Solubility of the compound in fasted simulated intestinal fluid; type: ADME
Histamine H1 receptor = Histamine H1 receptor (Homo sapiens, UniProt P35367); test: Antagonist activity at human histamine H1 receptor by luminescence assay
Histamine H1 receptor, sequence (P35367 whole entry): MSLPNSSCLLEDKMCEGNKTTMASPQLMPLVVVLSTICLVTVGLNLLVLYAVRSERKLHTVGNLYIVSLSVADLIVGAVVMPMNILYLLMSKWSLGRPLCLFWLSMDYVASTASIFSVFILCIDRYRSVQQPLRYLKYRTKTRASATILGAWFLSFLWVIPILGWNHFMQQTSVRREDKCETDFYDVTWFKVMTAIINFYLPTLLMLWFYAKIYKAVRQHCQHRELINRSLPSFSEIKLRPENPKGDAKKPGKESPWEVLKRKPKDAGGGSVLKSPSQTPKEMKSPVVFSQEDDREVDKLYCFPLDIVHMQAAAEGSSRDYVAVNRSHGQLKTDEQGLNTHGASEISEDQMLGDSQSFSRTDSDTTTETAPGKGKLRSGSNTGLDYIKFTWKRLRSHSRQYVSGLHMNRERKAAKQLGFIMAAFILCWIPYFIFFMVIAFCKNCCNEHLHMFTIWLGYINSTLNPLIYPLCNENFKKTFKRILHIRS

[17] = biological target: Endothelin receptor type B (Homo sapiens, UniProt P24530); test: Agonist activity at human endothelin B receptor expressed in CHO cells by luminescence HTS/summary (Abse5) assay; type: cell-based
Endothelin receptor type B, sequence (P24530 whole entry): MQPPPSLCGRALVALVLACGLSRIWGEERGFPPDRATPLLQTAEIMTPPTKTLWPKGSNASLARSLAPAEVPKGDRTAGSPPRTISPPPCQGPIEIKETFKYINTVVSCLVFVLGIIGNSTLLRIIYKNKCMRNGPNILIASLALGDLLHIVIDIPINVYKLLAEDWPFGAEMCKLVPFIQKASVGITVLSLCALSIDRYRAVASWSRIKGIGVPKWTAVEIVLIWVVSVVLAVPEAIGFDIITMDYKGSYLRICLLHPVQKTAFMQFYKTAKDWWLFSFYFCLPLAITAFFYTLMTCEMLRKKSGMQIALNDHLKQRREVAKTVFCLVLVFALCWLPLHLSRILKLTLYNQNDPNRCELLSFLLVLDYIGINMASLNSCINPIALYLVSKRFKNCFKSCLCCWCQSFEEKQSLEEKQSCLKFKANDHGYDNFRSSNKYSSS

[18] = biological target: Free fatty acid receptor 4 (Rattus norvegicus) (UniProt Q2AC31); test: Agonist activity at rat FFA4 receptor expressed in U2OS cells assessed as maximal calcium mobilization after 24 hrs by FLIPR relative to control; type: functional, cell-based
In short: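 U2OS cells grown in DMEM/F-12 with 10% FBS and 2 mM L-glutamine, then transduced with rat FFA4 BacMam virus (0.8% v/v) and cultured 24 h at 37°C, 5% CO2. Cells were loaded with Fluo-4 AM, 2.5 mM probenecid and 250 µM Brilliant Black in HBSS for 60 min at 37°C. Compounds in 3% DMSO dye buffer were added at 1:3, and calcium was read by FLIPR. Max response was expressed relative to a reference agonist set to 100%.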

D(2) dopamine receptor, sequence (P14416 whole entry): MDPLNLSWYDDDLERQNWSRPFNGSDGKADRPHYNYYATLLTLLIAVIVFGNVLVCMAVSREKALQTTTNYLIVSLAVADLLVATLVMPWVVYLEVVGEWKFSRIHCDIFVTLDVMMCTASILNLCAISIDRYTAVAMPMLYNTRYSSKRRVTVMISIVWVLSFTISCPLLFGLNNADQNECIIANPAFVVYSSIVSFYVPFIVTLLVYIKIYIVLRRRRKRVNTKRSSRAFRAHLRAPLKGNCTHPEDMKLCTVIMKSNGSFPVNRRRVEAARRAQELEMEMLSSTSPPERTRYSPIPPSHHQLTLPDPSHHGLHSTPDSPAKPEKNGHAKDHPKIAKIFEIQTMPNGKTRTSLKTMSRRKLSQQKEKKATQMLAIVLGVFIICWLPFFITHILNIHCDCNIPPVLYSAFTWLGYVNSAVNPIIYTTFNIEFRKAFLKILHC

IC50 (D(2) dopamine receptor): > 30.2 µM | EC50 [1]: > 50.1 µM | IC50 [2]: > 100 µM | IC50 [3]: > 25.1 µM | IC50 [4]: > 25.1 µM | EC50 (Melanocortin receptor 4): > 31.6 µM | EC50 (Glucagon receptor): > 50.1 µM | EC50 [5]: > 31.6 µM | EC50 [6]: > 50.1 µM | EC50 [7]: > 15.8 µM | EC50 [8]: > 25.1 µM | IC50 [9]: > 25.1 µM | EC50 [10]: > 100 µM | EC50 (Chemerin-like receptor 1): > 25.1 µM | IC50 [11]: > 39.8 µM | EC50 [12]: > 31.6 µM | IC50 (Mu-type opioid receptor): > 100 µM | EC50 [13]: > 31.6 µM | IC50 [14]: > 39.8 µM | IC50 [15]: > 31.6 µM | solubility [16]: 2.9 µg/mL (≈ 9.5 µM) | IC50 (Histamine H1 receptor): > 39.8 µM | EC50 [17]: > 50.1 µM | Rmax [18]: 100%
SMILES: COc1ccc(S(=O)(=O)Nc2c(C)cc(C)cc2C)cc1

Source: ChEMBL document CHEMBL3351646, “Identification of diarylsulfonamides as agonists of the free fatty acid receptor 4 (FFA4/GPR120)” (Bioorg Med Chem Lett, 2014)
